Bioassay records from PubChem BioAssay.
iPSC survival up: enhancers of human iPSC single-cell survival; hiPSC single-cell survival, ATPlite luminescence; 100% = ROCK inhibitor wells, 0% = DMSO; survival enhancement, % at 20 µM; 360,000 compounds, 0.044% hits; AID 602274; in the data active = survival enhancement above about 18%;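 note: cells exposed to compounds for 16 hours before the ATP read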
H9c2 protect: myocardial damage modulation in H9c2 cells | H9c2 cardiomyocytes, H2O2 injury protection, ATPLite, 2 h | protection from H2O2 cell death, % at 20 µM | 360,000 compounds, 0.63% hits;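 active = compounds giving at least 50% protection of heart cells from peroxide-induced death in the single-dose screen, raw or plate-pattern-corrected value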;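 note: 0% = DMSO wells with peroxide and 100% = DMSO wells without peroxide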
XBP1 UPR activ: activators of adaptive arm of unfolded protein response (XBP1) | CHO-XBP1 luciferase reporter, IRE1-XBP1 UPR activation, luminescence; percent of tunicamycin response, DMSO as zero | activation, % at 20 µM | 330,000 compounds, 0.33% hits | AID 463104;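 active = versus positive control, 20 µM dose yields 30% or more activation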;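 note: 100% = tunicamycin at 10 µg/mL and 0% = DMSO only wells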
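Assay system: IRE1-XBP1 luciferase reporter CHO line. Input: 1000 cells/well. Buffer or medium: F12 with 10% serum. Doses: 20 µM, 1% DMSO. Times: overnight seeding at 37 °C, 6 h compound treatment at 37 °C. Technique: Steady-Glo luciferase glow luminescence, 10 min after reagent addition.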
CHOP inhibitor: CHOP inhibition in unfolded protein response. CHO-K1 CHOP-promoter luciferase, tunicamycin-induced, 15-18 h. inhibition, % at 10 µM. 220,000 compounds, 3.8% hits. AID 2732;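 active = compounds that reduced the stress-induced luciferase reporter signal by more than about 70% of percent inhibition, limit read from the data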;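 note: 0% = tunicamycin plus vehicle and 100% = wells without tunicamycin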
CHOP UPR activ: apoptotic UPR (CHOP) activation; CHO-CHOP luciferase reporter, luminescence; percent of tunicamycin response over DMSO baseline; activation, % at 10 µM; 330,000 compounds, 0.34% hits; AID 449763;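 active = at 10 µM dose, activation of 40% or more, normalized to positive control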;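 note: 100% = tunicamycin at 10 µg/mL and 0% = DMSO alone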
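Test system: CHO-CHOP cells, stable luciferase reporter of PERK-eIF2a-CHOP signalling | Quantity: 500 CHO-CHOP cells per well | Buffer or medium: F12 plus 10% serum | Compound dosing: 10 µM single point, 0.5% DMSO | Schedule: 6 h compound treatment, 37 °C | Signal: Luciferase luminescence | Control set: Tunicamycin high control, DMSO low control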
CHOP inh conf: confirmation of CHOP induction inhibitors. shares compounds with CHOP inhibitor. CHO-CHOP promoter luciferase reporter, tunicamycin-induced, luminescence. inhibition, % at 10 µM. 2,100 compounds, 45% hits;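 active = mean of three repeat readings of reporter signal inhibition above a set limit, cut at about 70% in these data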;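 note: 0% = tunicamycin plus vehicle and 100% = wells lacking tunicamycin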
CHOP UPR conf: apoptotic UPR (CHOP) activation, confirmed; CHO-CHOP cells, CHOP-luciferase reporter luminescence; percent of tunicamycin response, DMSO as zero; activation, % at 10 µM; 1,000 compounds, 64% hits; AID 463112; shares compounds with CHOP UPR activ; in the data active = activation above about 33%;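 note: 0% = DMSO wells and 100% = tunicamycin 10 µg/mL wells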
UPR XBP1 confirm: adaptive UPR (XBP1) activation, confirmed; 1,000 compounds, 63% hits; CHO-XBP1 IRE1-XBP1 luciferase reporter, luminescence; shares compounds with XBP1 UPR activ; activation, % at 20 µM;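 active = reporter signal at least 30% of the positive control's activation in two or more of four replicate wells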;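 note: plate controls were DMSO negative control for no effect and tunicamycin 10 µg/mL positive control for full effect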
* = called active by the depositor; . = not tested or not shown. The full list was thinned out, with hits kept by preference.

SMILES	iPSC survival up	H9c2 protect	XBP1 UPR activ	CHOP inhibitor	CHOP UPR activ	CHOP inh conf	CHOP UPR conf	others
CCc1ccc(N2C(=O)NC(=O)/C(=C\C=C\c3ccco3)C2=O)cc1	0	6	-4	108*	167*	.	229*
CSc1ncc(/C=C2/C(=O)NC(=O)N(c3ccc(C)cc3)C2=O)cn1	1	-5	-3	-4	-1	.	.
CCOC(=O)C1(CCOc2ccccc2)CCN(Cc2ccc(C)s2)CC1	0	-22	-2	101*	-1	57	.
COc1cc(/C=C/c2nc3ccccc3c(=O)n2-c2cccc(O)c2)ccc1O	0	43	5	29	1	.	.
COC(=O)C[C@]1(C(=O)OC)CN(C#N)N(c2ccc(Cl)cc2)C12c1ccccc1-c1ccccc12	-4	-4	-7	.	-10	129*	.
CCCCCn1c(=O)c(C(=O)Nc2cccc(C)n2)c(O)c2ccccc21	-1	4	1	.	9	.	.
CC(C)N1CC=C(c2c[nH]c3ccccc23)CC1	0	-1	48*	25	-4	.	.	UPR XBP1 confirm=0
Cc1cccc(-n2c(/C=C/c3ccc([N+](=O)[O-])o3)nc3ccccc3c2=O)c1	-4	4	12	-85	43*	.	37*
C[C@H]1C[C@@H](C)C(=O)[C@@H]([C@H](O)CC2CC(=O)NC(=O)C2)C1	-1	-1	-5	103*	-5	110*	.
CCCCCCn1c(=O)c(C(=O)Nc2cnccn2)c(O)c2ccccc21	-1	-16	4	96*	14	120*	.
O=C(O)c1cccc2c1NC(c1cccc([N+](=O)[O-])c1)C1CC(Sc3ccccc3[N+](=O)[O-])C(Cl)C21 (configuration not stated)	2	2	-3	51	-1	.	.
C=C1C(=O)O[C@@H]2C[C@@H](C)[C@H]3C=CC(=O)[C@]3(O)C[C@@H]12	-5	2	-4	-20	61*	.	24
Cc1cc(C)cc(N2C(=O)NC(=O)/C(=C\C=C\c3ccco3)C2=O)c1	-1	61*	.	107*	.	-16	.
Cc1ccc(-c2cc(-c3ccc(C)cc3)[n+](-c3ccccc3)c(-c3ccc(C)cc3)c2)cc1	-6	-18	7	.	55*	.	69*
O=C1NC(=O)C(=Cc2ccc(-c3cc(Cl)ccc3[N+](=O)[O-])o2)C(=O)N1	-1	-13	.	105*	.	-60	.
O=C1NC(=S)NC(=O)C1=Cc1ccc(Br)s1	-1	-18	-5	.	72*	.	119*
COc1cc(-n2c(=S)[nH]c3ccccc3c2=O)c(Cl)cc1Cl	1	5	-2	31	1	.	.
Cc1ccc(N2C(=O)NC(=O)/C(=C/c3cnn(-c4ccc(C)cc4)c3)C2=O)cc1	-2	25	3	102*	87*	-79	93*
O=c1[nH]c(=O)n(-c2cccc(Cl)c2)c(O)c1/C=N/c1ccccn1	-2	2	-4	33	-2	.	.
CCOC(=O)[C@]12Cc3cc(Cl)ccc3[C@H]1N(CC(=O)OC)C(=O)c1ccccc12	-1	.	.	.	.	.	.
O=C1NC(=O)N(Cc2ccc(F)cc2)C(=O)/C1=C\C=C\c1ccco1	-1	-9	-1	0	-1	.	.
CCOc1ccc(N2C(=O)/C(=C\c3cccs3)C(=O)NC2=S)cc1	.	.	-7	106*	268*	-100	63*
COC(=O)[C@@H]1[C@@H](C(=O)OC)C2(c3ccccc3-c3ccccc32)N(c2ccc(Cl)cc2)N1C#N	-3	-13	-7	109*	-10	124*	.
CN(Cc1cccc(-c2ccncc2)c1)C(=O)Oc1ccc([N+](=O)[O-])cc1	0	.	.	.	.	.	.
CN1C(=O)/C(=C\c2ccc(Br)s2)C(=O)NC1=S	0	-7	.	.	.	.	.
SMILES	iPSC survival up	H9c2 protect	XBP1 UPR activ	CHOP inhibitor	CHOP UPR activ	CHOP inh conf	CHOP UPR conf	others
CSCCC(c1nnnn1-c1ccc2c(c1)OCCO2)N1CCC(n2c(=O)[nH]c3ccccc32)CC1 (configuration not stated)	0	37	.	.	.	.	.
Cc1ccc(N2C(=O)NC(=O)/C(=C/C=C/c3ccco3)C2=O)cc1	-2	23	-4	101*	168*	.	119*
O=c1c2ccccc2nc(/C=C/c2ccc([N+](=O)[O-])o2)n1-c1ccc(O)cc1	-1	17	21	-129	94*	.	37*
CCCCCn1c(=O)c(C(=O)Nc2ccccn2)c(O)c2ccccc21	0	2	-2	.	15	.	.
C[N+](C)(C)CC(=O)Nc1ccc(Cl)cc1C(=O)c1ccccc1	0	1	-5	-8	-1	.	.
O=C1NC(=O)N(Cc2ccccc2)C(=O)/C1=C\c1ccco1	3	-8	71*	106*	2	-47	.	UPR XBP1 confirm=29*
Ic1ccccc1CNC1C2CCN(CC2)C1C(c1ccccc1)c1ccccc1 (configuration not stated)	.	.	.	15	.	.	.
C=CCc1cc(C=C2C(=O)NC(=O)NC2=O)cc(OC)c1OCc1ccc(C(=O)O)cc1	-1	-1	-6	1	0	.	.
CCCCN1C(=O)/C(=C/C=C/c2ccco2)C(=O)NC1=S	-1	2	.	-30	.	.	.
CN1CCN(c2nc3ccccn3c(=O)c2C=C2C(=O)N(C)C(=O)N(C)C2=O)CC1	2	4	-3	7	-1	.	.
COC(=O)[C@@H]1N=C(c2ccc(OC)cc2)O[C@]12C(=O)N(C)c1cccc(Cl)c12	0	.	.	.	.	.	.
COc1ccc(-n2nnnc2C(c2cccs2)N2CCC(n3c(=O)[nH]c4ccccc43)CC2)cc1 (configuration not stated)	1	42	.	.	.	.	.
C[C@]12Cc3cn4c(nc3C=C1CCC1C2CC[C@@]2(C)[C@H]1CC[C@@]2(O)C#N)nc1ccccc14 (some centres not stated)	.	.	.	7	.	.	.
O=C1NC(=O)N(c2ccccc2)C(=O)/C1=C\C=C\c1ccccc1	-1	-4	-1	81*	175*	.	63*
O=C1NC(=O)C(=Cc2ccc(SC3CCCCC3)o2)C(=O)N1	-1	1	1	108*	2	55	.
N=Cc1c(O)n(-c2cccc(Cl)c2)c(=O)[nH]c1=O	-2	-3	-2	19	40*	.	-1
